Assay outcomes as filed in PubChem.
HTRA1 inh – HTRA1 serine protease inhibitors, primary screen, biochemical, fluorescence polarization, HTS. inhibition, % at 5.96 µM. 340,000 compounds, 0.5% hits. Q92743. recombinant HTRA1, FP-rhodamine activity-based probe; in the data active means inhibition above about 36%
Target sequence (Q92743 whole entry, looked up): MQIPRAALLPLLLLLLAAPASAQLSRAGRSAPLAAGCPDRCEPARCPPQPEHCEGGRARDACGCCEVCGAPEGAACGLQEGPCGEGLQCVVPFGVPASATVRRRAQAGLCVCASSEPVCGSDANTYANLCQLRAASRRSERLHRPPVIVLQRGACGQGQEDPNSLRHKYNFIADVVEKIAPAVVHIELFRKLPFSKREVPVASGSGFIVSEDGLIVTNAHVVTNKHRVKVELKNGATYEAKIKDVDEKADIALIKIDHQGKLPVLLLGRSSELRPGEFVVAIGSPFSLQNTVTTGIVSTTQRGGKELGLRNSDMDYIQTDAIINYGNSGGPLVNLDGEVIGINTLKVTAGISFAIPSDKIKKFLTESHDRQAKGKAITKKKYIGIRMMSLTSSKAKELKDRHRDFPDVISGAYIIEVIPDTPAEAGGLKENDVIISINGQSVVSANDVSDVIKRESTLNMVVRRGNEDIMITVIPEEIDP
TCR-CD3 inh – inhibitors of human TCR-CD3 interaction, primary screen, biochemical, fluorescence, TAMRA-labeled TCR probe. T-cell receptor (TCR). inhibition, % at 9.4 µM. 360,000 compounds, 0.37% hits. AID 651800, 2012;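 further: recombinant mutant TCR 2C K166C tagged with TAMRA read by polarization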
SIAE primary – human SIAE inhibitors, primary screen, biochemical, fluorescence polarization, FP-Rh probe, 1536-well HTS. Sialate O-acetylesterase (Homo sapiens), Q9HAT2. SIAE FP-Rh probe binding. inhibition, % at 9.66 µM. 370,000 compounds, 0.69% hits;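 active means inhibition above a cutoff: mean of compounds within the control limits plus 3 SD of those, cut at about 17% in these data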
PRMT1 inh – PRMT1 methyltransferase inhibitors, primary screen, biochemical, fluorescence polarization. recombinant PRMT1, activity-based probe fluorescence polarization. inhibition, % at 2.79 µM. 370,000 compounds, 1.3% hits. AID 652257, 2013;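 active means inhibition above about 21% made by adding two undisclosed values, limit read from the data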
mABHD4 FP – ABHD4 inhibitors, primary screen, biochemical, fluorescence polarization, mouse. purified mABHD4, FP-Rh probe fluorescence polarization. AID 720543, 2013. inhibition, % at 8.92 µM. (Lyso)-N-acylphosphatidylethanolamine lipase (Mus musculus), Q8VD66. 370,000 compounds, 0.54% hits;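 active means inhibition exceeding the mean over every tested compound plus 3 SD, cut at about 30% in these data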
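Test system: mABHD4 protein; Read-out basis: % inhibition; Incubation: 45 min + 60 min at 25 °C; Repeats: single replicate; Technique: fluorescence polarization with parallel and perpendicular emission, 525/598 nm; Compound: 8.92 µM, single dose; Benchmarks: full inhibition S159A mutant plus DMSO, zero as sample-well median.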
BSA TAMRA ctr – compounds interfering with TAMRA-BSA probe, counter-screen for TCR-CD3 interaction inhibitor project, biochemical, fluorescence, TAMRA-labeled BSA; shares compounds with TCR-CD3 inh; TAMRA-labeled BSA probe fluorescence counterscreen; inhibition, % at 9.4 µM; 1,200 compounds, 10% hits; AID 652035, 2013; in the data active means inhibition above about 23%
TCR-CD3 inh conf – TCR-CD3 interaction inhibitors, retest, confirmation, biochemical, fluorescence, TAMRA-labeled TCR probe; TAMRA-labeled TCR probe fluorescence binding assay; shares compounds with TCR-CD3 inh; inhibition, % at 9.4 µM; 1,200 compounds, 48% hits
Of the large screens only hits and unclear results are named; the others gave an inactive call (follow-up assays come after a bar, where shown). Rows were chosen to be rich in hits. Some 2.7% of all compounds tested hit in one or more screens of this group. Unless noted, no stated cut-off is given here; in the data, active means inhibition above about 19%; inactive means the rest.

CCC1=Nc2cc(C(=O)N3CCCCC3)ccc2Sc2ccc(C)cc21	none
C=CCOc1cccc(/C=C2\C(=O)N(Cc3ccc(C)cc3)C(C)=C2C(=O)OC)c1	none
CN(Cc1ccccc1)C(=O)c1cccc(NC(=O)Cc2cccc(NC(=O)C3CCN(C(=O)CCc4ccccc4)CC3)c2)c1	none (no result: HTRA1 inh)
CC(C)Nc1nc(Nc2ccc(C(N)=O)cc2)c2sccc2n1	none (no result: HTRA1 inh)
Cc1ccc2cc(CN(c3cccc(C)c3C)S(=O)(=O)c3ccccc3)c(=O)[nH]c2c1	none
COc1ccc(C(=O)NC(=S)NNC(=O)c2ccc(O)cc2)cc1[N+](=O)[O-]	TCR-CD3 inh 28.1 | BSA TAMRA ctr inactive | TCR-CD3 inh conf 27.6
O=C(NNC(=O)c1ccccc1OCc1ccccc1)c1ccccc1F	none
Cc1ccccc1NS(=O)(=O)c1ccc(C(=O)N2CCC2)cc1	TCR-CD3 inh 20.3 | BSA TAMRA ctr inactive | TCR-CD3 inh conf inactive
COc1ccc(S(=O)(=O)NCC2CC3C=CC2C3)cc1OC (centres undefined)	none
NC(=O)[C@H]1CC2(CC(c3cccc(NC(=O)COc4ccc(Cl)cc4)c3)=NO2)CN1C(=O)c1ccc(Cl)cc1 (some centres undefined)	none
CC(C)C[C@@H](CN1CCC[C@H]1CN1C(=O)C(=O)NC[C@@H]1Cc1ccccc1)N1C[C@H](Cc2ccccc2)N(CC2CCCCC2)C(=O)C1=O	none (no result: HTRA1 inh)
O=C(Cn1c(-c2cncs2)nc2ccccc21)N1CCOCC1	none (no result: HTRA1 inh, TCR-CD3 inh)
CN(C)/C=C1\SC(=S)N(c2ccc(Br)cc2)C1=O	TCR-CD3 inh 30 | BSA TAMRA ctr 90 | TCR-CD3 inh conf 76
CCc1ccc(N2CC(C(=O)OCc3nc4ccsc4c(=O)[nH]3)CC2=O)cc1 (centres undefined)	TCR-CD3 inh 27 | BSA TAMRA ctr inactive | TCR-CD3 inh conf inactive
COc1cccc(NC(=O)c2ccc(-c3ccc([N+](=O)[O-])cc3)o2)c1	none
CCCC(=O)NNC(=O)c1c(O)c2ccccc2[nH]c1=O	TCR-CD3 inh 33.9 | BSA TAMRA ctr inactive | TCR-CD3 inh conf 28.3
COc1cccc(C2(C)NC(=O)N(CC(=O)Nc3ccc(N4CCOCC4)cc3)C2=O)c1 (centres undefined)	none
COc1ccc(CNC(=O)N(C)C[C@@H]2OCc3ccccc3-c3c(n(C)c4ccccc34)C(=O)N([C@@H](C)CO)C[C@@H]2C)cc1	none (no result: HTRA1 inh)
CC(=O)Nc1ccc(NC(=O)CC(c2ccccc2)c2ccccc2)cc1	TCR-CD3 inh 113.9 | BSA TAMRA ctr 23.0 | TCR-CD3 inh conf inactive
CCN(CC)S(=O)(=O)c1ccc(NC(=O)COC(=O)c2ccc(NC(=O)CC#N)cc2)cc1	TCR-CD3 inh 20 | BSA TAMRA ctr inactive | TCR-CD3 inh conf inactive
O=C(O)CN1C(=O)/C(=C\c2cc([N+](=O)[O-])ccc2OCc2ccccc2Cl)SC1=S	none
Cc1nc2ccccc2n1CC(=O)c1ccccc1	none
NC(=O)c1nsc(C(=O)N(CC(=O)NCc2ccccc2)c2ccc(F)cc2)c1N	TCR-CD3 inh 35.6 | BSA TAMRA ctr inactive | TCR-CD3 inh conf inactive
CCOC(=O)[C@@]12CCC3=C1N(CCC3)C(=O)[C@H](CC(=O)NCCCCc1ccccc1)C2	none (no result: HTRA1 inh, TCR-CD3 inh)
Cc1sc2ncn(-n3c(C)ccc3C)c(=O)c2c1C	none
C=CCN1[C@@H](C)[C@H](c2ccccc2)Oc2cccc(N3CCCC3)c2S1(=O)=O	none (no result: HTRA1 inh)
Cc1nc2ccccc2n1CC(=O)c1ccc(O)c(O)c1	TCR-CD3 inh 45.0 | BSA TAMRA ctr inactive | TCR-CD3 inh conf 37.0
COC(=O)Nc1ccc(S(=O)(=O)NNC(=O)c2c(O)c3ccccc3[nH]c2=O)cc1	TCR-CD3 inh 23.6 | BSA TAMRA ctr inactive | TCR-CD3 inh conf 25.9
CC(=O)Nc1cccc(NC(=O)COc2ccccc2C)c1	TCR-CD3 inh 21 | BSA TAMRA ctr inactive | TCR-CD3 inh conf inactive
COc1ccc(COc2cc(-c3cccc(OC)c3)nc3ccc(NC(=O)c4cccnc4)cc23)cc1	TCR-CD3 inh 37.8 | BSA TAMRA ctr inactive | TCR-CD3 inh conf 22.6
CCCCNC(=O)C1(C)CCCCCN1Cc1cccc2c(OC)cc(C(=O)OCC)cc12 (centres undefined)	none (no result: HTRA1 inh)
O=C(NNC(=O)c1ccccc1OCc1ccc(F)cc1)c1ccccc1O	TCR-CD3 inh 25 | BSA TAMRA ctr inactive | TCR-CD3 inh conf 23
Cc1cc(C(=O)N/N=C/c2cccc([N+](=O)[O-])c2O)n[nH]1	TCR-CD3 inh 29 | BSA TAMRA ctr inactive | TCR-CD3 inh conf inactive
S=c1[nH]nc(-c2n[nH]c3c2CCC3)n1N=Cc1ccc(Br)s1	none (no result: HTRA1 inh, TCR-CD3 inh)
O=C(NNC(=O)c1c(O)c2ccccc2[nH]c1=O)c1ccccc1	TCR-CD3 inh 41.0 | BSA TAMRA ctr inactive | TCR-CD3 inh conf 22.4
Brc1cc2c(cc1C1Nc3ccccc3C3C=CCC31)OCO2 (centres undefined)	none
CCCC1CCC2(CC1)CCC2OC(=S)NCc1ccc(Cl)cc1 (centres undefined)	none (no result: HTRA1 inh, TCR-CD3 inh)
O=C(CCC(=O)c1cccs1)NNC(=O)c1ccccc1O	TCR-CD3 inh 48 | BSA TAMRA ctr inactive | TCR-CD3 inh conf 28
CC(C(=O)N1CCCCC1)n1sc2ccccc2c1=O (centres undefined)	TCR-CD3 inh 31 | BSA TAMRA ctr inactive | TCR-CD3 inh conf inactive
O=C(NNC(=S)NC(=O)c1cccs1)c1ccc(O)cc1	TCR-CD3 inh 26 | BSA TAMRA ctr inactive | TCR-CD3 inh conf 23
O=C(NNC(=O)c1nn(-c2ccc(F)cc2)ccc1=O)Nc1cccc(Cl)c1	TCR-CD3 inh 34.4 (no result: HTRA1 inh) | BSA TAMRA ctr inactive | TCR-CD3 inh conf 25.6
N#CCC(=O)Nc1ccc(C(=O)OCC(=O)Nc2cc(-c3ccccc3)nn2-c2ccccc2)cc1	TCR-CD3 inh 52 | BSA TAMRA ctr inactive | TCR-CD3 inh conf 21
Cc1ccc2sc(N(CCCN(C)C)C(=O)c3ccc(Br)s3)nc2c1C	none
CC(=O)N1[C@H](Cc2ccccc2)C=C[C@]1(C)C(=O)NCCN1CCOCC1	none
Cc1ccc(C(=O)NCCCC(=O)O)o1	TCR-CD3 inh 41.5 | BSA TAMRA ctr inactive | TCR-CD3 inh conf inactive
COCCN(C(=O)CC1C(=O)NCCN1Cc1ccc(-c2ccccc2)cc1)C(C)C (centres undefined)	TCR-CD3 inh 24.2 | BSA TAMRA ctr inactive | TCR-CD3 inh conf inactive
C=CCn1c(C)cc(-c2csc(NC(=O)CCc3nc4ccccc4c(=O)[nH]3)n2)c1C	TCR-CD3 inh 25 | BSA TAMRA ctr inactive | TCR-CD3 inh conf inactive
